Experimental findings from the RNAGym collection of RNA variant scans (doi:10.1126/science.aae0568) are described below.

Fewer inactive variants are shown than the library holds. Where only a bound is given, the exact number is not on record here.

To fix the notation:
B1: tRNA (parent)
chain: GUUCCGUUGGCGUAAUGGUAACGCGUCUCCCUCCUAAGGAGAAGACUGCGGGUUCGAGUCCCGUACGGAACG

This data set covers variants of B1. Description: yeast fitness relative to wild type (ratio to wild type); higher = fitter; tRNA-Arg(CCU), competitive growth, 37 C, YPD. The gist of the method:
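Variants of the tRNA-Arg(CCU) gene, chemically synthesised with a 3% per-site mutation rate at 69 sites, were placed at the native genomic locus in Saccharomyces cerevisiae. The pooled strains were competed in YPD at 37°C for 24 hours in six parallel replicates. Gene amplicons from the start population and from each end population were read by 100-nucleotide paired-end sequencing. Darwinian fitness relative to wild type came from changes in genotype frequencies; genotypes needed ≥ 100 starting reads, and estimates < 0.5 were set to 0.5.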
As for G6A U53A G67U G68A, the yeast fitness was at most 0.5. In the case of G6C A36U it was 0.653; in that of G6C A36C, 0.53. In the case of G6C A36G it was 0.875.

Take G6C C33G A36U G38C A65G: the yeast fitness was at most 0.5. For G6A U13A G58C C60U C66G the value was at most 0.5.

Consider G6C A14C U54C A65U, for which the yeast fitness came out at 0.637.

Regarding G6A G50A A65U, the yeast fitness is at most 0.5. For G6A U28C the value was 0.898. In the case of G6A U28A it was 0.821; in that of G6A U28G, 0.886. In the case of G6C A37C G58C U59C it was at most 0.5; in that of G6C C24A C46G G52A, 0.695; in that of G6A G39C A45G, at most 0.5. With G6C C22U A65G C66G G68C, the yeast fitness is at most 0.5. For G6C A14G A20C G52A U64A G67A, the yeast fitness was at most 0.5. For G6C C33G C34U C49U U64A the value was at most 0.5; for G6C C49U, 0.965; for G6A U26A A37C A57U, at most 0.5. For G6C C11G C22U A69C the value was at most 0.5; for G6C C24A, 0.525; for G6C C24G, 0.686. In the case of G6C C11A C34G C66A it was at most 0.5; in that of G6A G41A C62U, 0.619; in that of G6A U13C C22G C55G, at most 0.5. G6C A21U U26C: the yeast fitness is at most 0.5.

Take G6C A20G C61G: the yeast fitness was at most 0.5.

With G6C A14U G18C C49U, the yeast fitness is at most 0.5. In the case of G6A G44A G51C C66U it was at most 0.5; in that of G6A G44A C61G, at most 0.5. With G6C A14C C24U C27G C29A A70G, the yeast fitness is at most 0.5. With G6C C27U G51U G67A, the yeast fitness is at most 0.5. Regarding G6A U16A A43C G67C, the yeast fitness is at most 0.5.

With G6A U8G A36G, the yeast fitness was at most 0.5. In the case of G6C A14G C46G C62U C66U it was at most 0.5; in that of G6A U7C G41A A42C G50C A70G, 0.593; in that of G6A U19G, 0.828. On to G6C C29U C31U U54G A65U G67A, for which the yeast fitness is at most 0.5.

Take G6A U13A A40G A42G A57C C66U: the yeast fitness worked out at 0.525. For G6C C30A C34A A43C C62U the value was at most 0.5; for G6C C22A C31G A70C, at most 0.5. In the case of G6A U8C C62U it was 0.604; in that of G6C C46A G63A, 0.689. For G6C A14C A21C A42G A70G the value was at most 0.5. On to G6C C11U C31G A36G G48C G67C, for which the yeast fitness was at most 0.5. For G6C C11A G48C the value was 0.627; for G6C C46G U54C, at most 0.5. In the case of G6C A15C A21C C34U A37U A69U, the yeast fitness is at most 0.5. For G6C C22A C31G A42G A65C the value was at most 0.5; for G6C C11G C29U G50A C55U, at most 0.5; for G6A G52A, 0.677. In the case of G6C A45C G50A, the yeast fitness came to 0.629. In the case of G6A U8C A15G A20U A45U U64C it was at most 0.5.

G6A G44A C46A: the yeast fitness was at most 0.5.

Turning to G6C C33A G56A U59A, the yeast fitness was at most 0.5.

With G6A U7A A20G C46G, the yeast fitness worked out at 0.538.

For G6C A15U U26A A57C, the yeast fitness is 0.707. In the case of G6C C11G A15C G25C C27G C30G G38C it was 0.61. In the case of G6C C29U C34U it was 0.561; in that of G6C C11U C34G U47G, at most 0.5. For G6A U54G G58A the value was at most 0.5; for G6C A36U A43G G48A C49U U53C, at most 0.5; for G6C C29U G44A A65G, at most 0.5. For G6C C27A A42C G52A G56A G63C, the yeast fitness was at most 0.5. In the case of G6A U8A A42U it was at most 0.5; in that of G6A U13A C30G C61U, 0.601. For G6A G50C the value was 0.629; for G6A G50A, 0.841; for G6A G50U, 0.826. For G6C C11U U19C G44C G68A the value was at most 0.5. Turning to G6A U7A U26C C34G G63A, the yeast fitness was at most 0.5.

For G6C A14C, the yeast fitness worked out at 0.596. With G6C A14U, the yeast fitness is 0.607. In the case of G6C A14G it was 1. As to G6A G44A A45G G51C C66U A69C, the yeast fitness is at most 0.5. For G6C A14C C29U C34G C46U A57G C66A G68C the value was at most 0.5.

G6C A14C C27U: the yeast fitness amounted to 0.539.

In the case of G6C A45C G58A, the yeast fitness was 0.587. On to G6C C24A A70C, for which the yeast fitness is at most 0.5. For G6C A15C A21C C34U A37U G56C U59G the value was at most 0.5; for G6C C11A C34G, at most 0.5. For G6C C22G U64A, the yeast fitness was at most 0.5. For G6A U8C G23A A57C the value was at most 0.5.
